Series [1] can be described thus: Cmax in CD-1 mouse plasma at 50 mg/kg, po measured upto 24 hrs by LC-MS/MS analysis. To be noted: in vivo.
For the next series, the species on record is Homo sapiens. Kind of series: Cytotoxicity against human MCF7:WS8 3D spheroid cells assessed as reduction in tumor cell viability at 10 nM incubated for 14 days by celltiter-glo 3D cell viability assay. In general terms: In ATP-based viability assays light output follows the ATP content of the culture.
Series [2] in a line: AUC extrapolated from the last time point to infinity in CD-1 mouse plasma at 50 mg/kg, po measured upto 24 hrs by LC-MS/MS analysis. The note with it: in vivo.
Series [3] deals with T1, Estrogen receptor (Homo sapiens) (UniProt P03372).
T1 sequence (whole entry): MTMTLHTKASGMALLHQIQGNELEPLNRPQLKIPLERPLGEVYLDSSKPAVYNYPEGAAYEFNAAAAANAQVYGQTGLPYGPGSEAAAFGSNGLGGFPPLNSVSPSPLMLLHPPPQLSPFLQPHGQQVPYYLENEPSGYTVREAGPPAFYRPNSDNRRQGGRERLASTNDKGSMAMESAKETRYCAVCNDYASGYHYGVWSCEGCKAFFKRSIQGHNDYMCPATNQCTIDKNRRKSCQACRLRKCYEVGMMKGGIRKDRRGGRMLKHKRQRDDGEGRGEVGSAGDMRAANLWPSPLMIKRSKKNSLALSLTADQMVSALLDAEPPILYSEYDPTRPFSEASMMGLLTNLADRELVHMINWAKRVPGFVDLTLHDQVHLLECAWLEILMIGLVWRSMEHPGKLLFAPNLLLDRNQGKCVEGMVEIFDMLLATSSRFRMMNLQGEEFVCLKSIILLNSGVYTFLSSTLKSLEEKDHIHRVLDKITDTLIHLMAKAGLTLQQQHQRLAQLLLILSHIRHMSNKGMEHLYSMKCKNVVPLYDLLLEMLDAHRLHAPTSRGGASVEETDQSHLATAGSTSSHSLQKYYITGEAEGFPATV
Kind of series: Induction of degradation of ERalpha in human MCF7:WS8 cells at 10 nM in presence of MG-132 incubated for 24 hrs by Western blot analysis. The class given is cell-based. A general note: A western blot detects proteins with antibodies after separation by electrophoresis.

Series [4] in a line: Plasma concentration in C57BL/6 mouse at 100 mg/kg, po measured after 0.5 hrs by LC/MS-MS analysis. The class given is ADME, organism-based. An outline of the steps:
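PK screen in female C57BL/6 mice (N = 3 per time point). Dosed by gavage at 100 mg/kg in HPβD/PEG-400. Plasma and brain were taken from perfused mice at 30 and 120 min. Quantified by LC-MS/MS in MRM mode, with standard curves in each matrix and a common internal standard. Values are mean and s.d.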

Series [5] is described as follows: AUC (0 to infinity) in CD-1 mouse plasma at 50 mg/kg, po measured upto 24 hrs by LC-MS/MS analysis. The note with it: in vivo.

The term Cmax denotes the peak of the concentration-time curve. The term AUC denotes concentration integrated over time. High values mean high exposure, low ones low exposure.

The source made the active and inactive calls. The calls are words filed in the database; no cut-off is given here.

For `Cc1cc(F)cc(C)c1C(=O)c1sc2cc(O)ccc2c1Oc1ccc(OC2CN(CCCF)C2)cc1`, the peak concentration (Cmax) in series [1] stood at 413 ng/mL. Moreover, the result in the series listed under Homo sapiens was Active. Besides, the “%AUCextra” value in series [2] is reported as 26.8%. Also, in series [3], the outcome was inactive. In addition, the concentration at 0.5 h in series [4] turned out to be 2490 nM. In addition, the AUC in series [5] turned out to be 2292 ng·h/mL.

The record behind these values is ChEMBL document CHEMBL4354825, “Design and Synthesis of Basic Selective Estrogen Receptor Degraders for Endocrine Therapy Resistant Breast Cancer” (J Med Chem, 2019).
